Source: ChEMBL document CHEMBL1125273, “Synthesis and biological evaluation of quinocarcin derivatives: thioalkyl-substituted quinones and hydroquinones” (J Med Chem, 1991)
≈ marks a conversion by molar mass, not a printed value.

What was measured:
[1] = Antitumor activity in vivo in CD2F1 mice measured in terms of percent increase in lifespan calculated at a dose of 6.25 mg/kg intraperitoneally on day one.; assay type: functional; details: Mus musculus, ip, route intraperitoneal
How it was run: (§1)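 P388 lymphocytic leukemia cells (1×10^6) were implanted ip into CD2F1 mice (about 22 g), five mice per group. Drug was given ip from the day after implantation, either once (day 1) or daily on days 1–5. ILS = (T/C − 1) × 100, where T and C are the median survival times of treated and control mice.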

[2] = Ratio of the ILS tested compound/quinocarcin was determined in CD2F1 mice on days 1-5.; assay type: functional, Mus musculus
How it was run: (§2)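 CD2F1 mice (5 per group) received 10^6 P388 cells ip. Drug was given ip on day 1 or on days 1–5. ILS was taken as (T/C − 1) × 100 from median survival times, and each compound's ILS was divided by the ILS of quinocarcin.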

[3] = tested on: HeLa; assay: In vitro concentration required to inhibit the growth of HeLa S3 cells by 50%; assay type: functional, cell-based; details: Homo sapiens
How it was run: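 HeLa S3 cells (5 × 10⁴) seeded in Eagle's MEM with 10% FBS and 0.06 mg/mL kanamycin; graded drug concentrations, diluted in growth medium, added 24 h after seeding. Incubated 72 h at 37 °C, humidified 5% CO₂. Monolayers then washed, detached with 0.05% trypsin/0.02% EDTA and counted electronically; IC50 taken as concentration giving 50% growth inhibition.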

[4] = Ratio of the ILS tested compound/quinocarcin was determined for day one in CD2F1 mice.; assay type: functional, Mus musculus; how it was run: as §2
[5] = Antitumor activity in vivo in CD2F1 mice measured in terms of percent increase in lifespan calculated at a dose of 6.25 mg/kg intraperitoneally on days 1-5.; assay type: functional; details: Mus musculus, ip, route intraperitoneal; how it was run: as §1
[6] = tested on: CCRF S-180; assay: Ratio of ILS tested compound/quinocarcin against murine sarcoma S-180 tumor cell line implanted subcutaneously in mice and the compound administered intravenously at a dose of 12.5 mg/kg on days 1-5.; assay type: functional, Mus musculus; details: route intravenous
[7] = Antitumor activity in vivo in CD2F1 mice measured in terms of percent increase in lifespan calculated at a dose of 25 mg/kg intraperitoneally on day one.; assay type: functional; details: Mus musculus, ip, route intraperitoneal; how it was run: as §1
[8] = Antitumor activity in vivo in CD2F1 mice measured in terms of percent increase in lifespan calculated at a dose of 12.5 mg/kg intraperitoneally on day one.; assay type: functional; details: Mus musculus, ip, route intraperitoneal; how it was run: as §1
[9] = Antitumor activity in vivo in CD2F1 mice measured in terms of percent increase in lifespan calculated at a dose of 3.13 mg/kg intraperitoneally on days 1-5.; assay type: functional; details: Mus musculus, ip, route intraperitoneal; how it was run: as §1
[10] = tested on: St-4; assay: Ratio of ILS tested compound/quinocarcin against St-4 tumor cell line implanted subcutaneously in mice and the compound administered intravenously at a dose of 13.8 mg/kg on days 1-5.; assay type: functional, Homo sapiens; details: route intravenous
[11] = tested on: CCRF S-180; assay: Ratio of ILS tested compound/quinocarcin against murine sarcoma S-180 tumor cell line implanted subcutaneously in mice and the compound administered intravenously at a dose of 10 mg/kg on days 1-5.; assay type: functional, Mus musculus; details: route intravenous
[12] = tested on: Homo sapiens; assay: Ratio of ILS tested compound/quinocarcin against human mammary carcinoma MX-1 cell line implanted subcutaneously in mice and the compound administered intravenously at a dose of 4.41 mg/kg on days 1-5.c means number of cured mice.; assay type: functional; details: route intravenous
[13] = Antitumor activity in vivo in CD2F1 mice measured in terms of percent increase in lifespan calculated at a dose of 5-10 mg/kg intraperitoneally on days 1-5.; assay type: functional, Mus musculus; how it was run: as §1
[14] = tested on: LC-06 cell line; assay: Ratio of ILS tested compound/quinocarcin against LC-06 cell lines implanted subcutaneously in mice and the compound administered intravenously at a dose of 5.59 mg/kg on days 1-5.; assay type: functional, Homo sapiens; details: route intravenous
[15] = tested on: Homo sapiens; assay: Ratio of ILS tested compound/quinocarcin against human mammary carcinoma MX-1 cell line implanted subcutaneously in mice and the compound administered intravenously at a dose of 5.59 mg/kg on days 1-5.c means number of cured mice.; assay type: functional; details: route intravenous
[16] = tested on: Co-3; assay: Ratio of ILS tested compound/quinocarcin against Co-3 tumor cell line implanted subcutaneously in mice and the compound administered intravenously at a dose of 13.8 mg/kg on days 1-5.; assay type: functional, Homo sapiens; details: route intravenous
[17] = tested on: St-4; assay: Ratio of ILS tested compound/quinocarcin against St-4 tumor cell line implanted subcutaneously in mice and the compound administered intravenously at a dose of 8.78 mg/kg on days 1-5.; assay type: functional, Homo sapiens; details: route intravenous

| SMILES | R [2] | IC50 [3] [µg/mL] | R [4] | ILS at 6.25 mg/kg [5] [%] | ILS at 12.5 mg/kg [8] [%] | other results |
| --- | --- | --- | --- | --- | --- | --- |
| CCSC1=C(OC)C(=O)C2=C(C[C@H]3[C@H]4[C@H](C(=O)O)C[C@@H](C(C#N)N3[C@H]2CO)N4C)C1=O (stereo partly specified) | 0.65 | 2.42 (≈ 5.41 µM) | 0.67 | 51 |  | ILS at 6.25 mg/kg [1]: 29%; T/C [6]: 0.47 |
| COC1=C(SC(C)C)C(=O)C2=C(C1=O)[C@@H]1COC3[C@@H]4C[C@@H](C(=O)O)[C@H]([C@H](C2)N31)N4C (stereo partly specified) | 1 | 0.79 (≈ 1.82 µM) | 1.29 | 81 |  | ILS at 6.25 mg/kg [1]: 31% |
| CCSC1=C(OC)C(=O)C2=C(C1=O)[C@H](CO)N1C(C#N)[C@@H]3C[C@@H](C(=O)O)[C@H]([C@@H]1C2)N3C (stereo partly specified) | 0.76 | 2.88 (≈ 6.44 µM) | 0.72 | 59 |  | ILS at 25 mg/kg [7]: 31% |
| CC(C)Sc1c(O)c2c(c(O)c1SC(C)C)[C@H](CO)N1C(C#N)[C@@H]3C[C@@H](C(=O)O)[C@H]([C@@H]1C2)N3C (stereo partly specified) | 1.09 | < 0.03 | 1 | 102 | 51 |  |
| CCSc1c(O)c2c(c(O)c1SCC)[C@H](CO)N1C(C#N)[C@@H]3C[C@@H](C(=O)O)[C@H]([C@@H]1C2)N3C (stereo partly specified) |  | < 0.03 |  |  |  |  |
| CCCSC1=C(SCCC)C(=O)C2=C(C[C@H]3[C@H]4[C@H](C(=O)O)C[C@@H](C(C#N)N3[C@H]2CO)N4C)C1=O (stereo partly specified) | 0.48 | 0.05 (≈ 0.0989 µM) | 1.17 | 42 |  | ILS at 25 mg/kg [7]: 56% |
| CN1[C@@H]2[C@H](C(=O)O)C[C@H]1C(C#N)N1[C@@H](CO)C3=C(C[C@@H]21)C(=O)C(SC(C)(C)C)=C(SC(C)(C)C)C3=O (stereo partly specified) | 0.5 | 0.004 (≈ 0.00749 µM) | 1.26 |  |  | ILS at 25 mg/kg [7]: 48%; ILS at 3.13 mg/kg [9]: 46% |
| COc1cccc2c1[C@@H]1COC3[C@@H]4C[C@@H](C(=O)O)[C@H]([C@H](C2)N31)N4C (stereo partly specified) | 1 | 0.11 (≈ 0.333 µM) | 1 |  | 48 | T/C [10]: 0.42; T/C [11]: 0.74; T/C [12]: 0; ILS [13]: 120%; T/C [14]: 0.23; T/C [15]: 0.01; T/C [16]: 0.22; T/C [17]: 0.55 |
| CN1[C@@H]2[C@H](C(=O)O)C[C@H]1C(C#N)N1[C@@H](CO)c3c(O)c(SCCO)c(SCCO)c(O)c3C[C@@H]21 (stereo partly specified) | 0.39 | 3.24 (≈ 6.33 µM) | 0.44 | 41 |  | ILS at 6.25 mg/kg [1]: 18% |
| CN1[C@@H]2[C@H](C(=O)O)C[C@H]1C(C#N)N1[C@@H](CO)c3c(O)ccc(O)c3C[C@@H]21 (stereo partly specified) |  | 6.1 (≈ 17 µM) |  | 23 | 23 |  |
| CN1[C@@H]2[C@H](C(=O)O)C[C@H]1C(C#N)N1[C@@H](CO)C3=C(C[C@@H]21)C(=O)C(SCCO)=C(SCCO)C3=O (stereo partly specified) |  | 2.47 (≈ 4.85 µM) | 0.62 | 20 | 26 |  |
